Experimental data taken from ChEMBL document CHEMBL3864176, “New Series of BPL Inhibitors To Probe the Ribose-Binding Pocket of Staphylococcus aureus Biotin Protein Ligase” (ACS Med Chem Lett, 2016).
pKi: −log10 of the molar value. Calls of active or inactive are those of the source. The rule behind the calls is not given here.

Legend:
[1] = Inhibition of Staphylococcus aureus biotin protein ligase assessed as reduction in 3H-biotin incorporation into Staphylococcus aureus pyruvate carboxylase biotin domain after 10 mins by liquid scintillation counting analysis
Procedure, shortened: (§1)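 Recombinant S. aureus BPL; enzymatic incorporation of radiolabeled biotin onto an acceptor protein measured across varying inhibitor concentrations to give IC50. Ki calculated from IC50 assuming competitive inhibition versus biotin, using the known KM for biotin.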

Biotin--protein ligase = molecular target: T1, Biotin--protein ligase (Homo sapiens, UniProt P50747); assay: Inhibition of human biotin protein ligase assessed as reduction in 3H-biotin incorporation into pyruvate carboxylase biotin domain after 10 mins by liquid scintillation counting analysis
T1 sequence (P50747 whole entry): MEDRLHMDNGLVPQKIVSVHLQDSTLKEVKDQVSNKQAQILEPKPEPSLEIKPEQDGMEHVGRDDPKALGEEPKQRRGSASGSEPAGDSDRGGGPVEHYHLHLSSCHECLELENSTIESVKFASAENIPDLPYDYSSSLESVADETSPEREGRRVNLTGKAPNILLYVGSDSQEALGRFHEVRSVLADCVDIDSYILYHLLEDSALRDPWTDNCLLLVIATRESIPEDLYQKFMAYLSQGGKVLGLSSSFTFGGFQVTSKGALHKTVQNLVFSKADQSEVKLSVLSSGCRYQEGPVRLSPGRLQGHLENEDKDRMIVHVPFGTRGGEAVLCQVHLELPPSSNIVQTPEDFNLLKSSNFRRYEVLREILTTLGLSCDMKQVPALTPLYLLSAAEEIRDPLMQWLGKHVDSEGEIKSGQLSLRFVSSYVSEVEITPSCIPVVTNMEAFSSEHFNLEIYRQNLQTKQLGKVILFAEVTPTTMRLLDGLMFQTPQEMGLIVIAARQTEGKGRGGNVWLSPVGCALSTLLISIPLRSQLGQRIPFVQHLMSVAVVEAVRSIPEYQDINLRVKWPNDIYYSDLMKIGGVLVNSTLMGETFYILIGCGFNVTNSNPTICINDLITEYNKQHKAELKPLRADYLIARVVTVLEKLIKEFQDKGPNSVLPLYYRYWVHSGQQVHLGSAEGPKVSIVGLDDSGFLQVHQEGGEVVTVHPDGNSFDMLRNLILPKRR
Procedure, shortened: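 Recombinant human BPL; radiolabeled biotin transfer onto an acceptor protein measured with 100 μM compound included in the assay medium.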

Staphylococcus aureus [2] = assay: Growth inhibition of Staphylococcus aureus ATCC 49775 after 16 to 20 hrs by microbroth dilution method relative to control; type: functional; set-up: concentration or dose not given beside the values
Procedure, shortened: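 S. aureus ATCC 49775 cultured with compound; growth read spectrophotometrically at 600 nm 20 h post-treatment. Activity called where culture optical density fell by >40% relative to nontreated controls.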

[3] = Cytotoxicity against human HepG2 cells assessed as decrease in cell viability at 40 ug/ml after 24 to 48 hrs by WST-1 assay; type: toxicity, cell-based
Procedure, shortened: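 Cultured HepG2 cells (ATCC HB-8065) exposed to compound at a single concentration of 40 μg/mL to assess cytotoxicity.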

Staphylococcus aureus [4] = assay: Growth inhibition of Staphylococcus aureus RN4220 harboring pCN51 at 16 ug/ml measured every 30 mins for 16 hrs; type: functional
Procedure, shortened: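 Cultures grown in medium with 16 μg/mL compound for 16 h; optical density read every 30 min and compared with nontreated controls. Part of a target-overexpression test of the BPL mechanism.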

[5] = Inhibition of Staphylococcus aureus C-terminal His6-tagged biotin protein ligase assessed as reduction in 3H-biotin incorporation into biotin domain of substrate; procedure, shortened: as §1
[6] = Selectivity ratio of Ki for Staphylococcus aureus C-terminal His6-tagged biotin protein ligase to Ki for human C-terminal His6-tagged biotin protein ligase
Procedure, shortened: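 Recombinant S. aureus and human BPLs; enzymatic incorporation of radiolabeled biotin onto an acceptor protein measured across varying compound concentrations. IC50 converted to Ki assuming competition with biotin, using the known biotin KM. Human enzyme tested with 100 μM compound in the assay.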

Row | Structure (SMILES) | pKi [1] | pKi (Biotin--protein ligase) | growth inhibition (GI) (Staphylococcus aureus [2]) | Activity [3] | growth inhibition (GI) (Staphylococcus aureus [4]) | pKi [5] | Ratio Ki [6]
1 | Nc1ccc(Cn2cc(CCCCC[C@@H]3SC[C@@H]4NC(=O)N[C@@H]43)nn2)cc1 | < 5.00 | < 4.80 | – | – | – | – | –
2 | Cc1ccc(Cn2cc(CCCCC[C@@H]3SC[C@@H]4NC(=O)N[C@@H]43)nn2)cc1 | < 5.00 | < 4.80 | – | – | – | – | –
3 | O=C1N[C@H]2[C@H](CS[C@H]2CCCCCc2cn(Cc3ccc(F)cc3)nn2)N1 | 6.22 | < 4.80 | >40% | > 40 µg/mL | – | – | –
4 | O=C1N[C@H]2[C@H](CS[C@H]2CCCCCc2cn(Cc3ccc(C(F)(F)F)cc3)nn2)N1 | < 5.00 | < 4.80 | – | – | – | – | –
5 | O=C1N[C@H]2[C@H](CS[C@H]2CCCCCc2cn(Cc3ccc(C(=O)O)cc3)nn2)N1 | 6.17 | < 4.80 | – | – | – | – | –
6 | O=C1N[C@H]2[C@H](CS[C@H]2CCCCCc2cn(Cc3ccccc3Br)nn2)N1 | 6.02 | < 4.80 | >40% | – | – | – | –
7 | O=C1N[C@H]2[C@H](CS[C@H]2CCCCCc2cn(Cc3ccccc3Cl)nn2)N1 | < 5.00 | < 4.80 | – | – | – | – | –
8 | O=C1N[C@H]2[C@H](CS[C@H]2CCCCCc2cn(Cc3cccc(I)c3)nn2)N1 | < 5.00 | < 4.80 | – | – | – | – | –
9 | CC(C)(C)c1ccc(Cn2cc(CCCCC[C@@H]3SC[C@@H]4NC(=O)N[C@@H]43)nn2)cc1 | 5.96 | < 4.80 | >40% | – | – | – | –
10 | O=C1N[C@H]2[C@H](CS[C@H]2CCCCCc2cn(Cc3cccc(F)c3)nn2)N1 | 6.55 | < 4.80 | >40% | > 40 µg/mL | Active | – | –
11 | O=C1N[C@H]2[C@H](CS[C@H]2CCCCCc2cn(Cc3cccc(O)c3)nn2)N1 | < 5.00 | < 4.80 | – | – | – | – | –
12 | COc1ccccc1Cn1cc(CCCCC[C@@H]2SC[C@@H]3NC(=O)N[C@@H]32)nn1 | 6.28 | < 4.80 | – | – | – | – | –
13 | O=C1N[C@H]2[C@H](CS[C@H]2CCCCCc2cn(Cc3cccc(Cl)c3)nn2)N1 | 6.41 | < 4.80 | >40% | > 40 µg/mL | – | – | –
14 | O=C1N[C@H]2[C@H](CS[C@H]2CCCCCc2cn(Cc3ccccc3O)nn2)N1 | < 5.00 | < 4.80 | – | – | – | – | –
15 | O=C1N[C@H]2[C@H](CS[C@H]2CCCCCc2cn(Cc3ccc(Cl)cc3)nn2)N1 | 5.96 | < 4.80 | >40% | > 40 µg/mL | – | – | –
16 | Cc1ccc2oc(=O)n(CCCCn3cc(CCCCC[C@@H]4SC[C@@H]5NC(=O)N[C@@H]54)nn3)c2c1 | – | – | – | – | – | 7.05 | > 1000
17 | COc1ccc(Cn2cc(CCCCC[C@@H]3SC[C@@H]4NC(=O)N[C@@H]43)nn2)cc1 | < 5.00 | < 4.80 | – | – | – | – | –
18 | O=C1N[C@H]2[C@H](CS[C@H]2CCCCCc2cn(Cc3cccc(C(F)(F)F)c3)nn2)N1 | < 5.00 | < 4.80 | – | – | – | – | –
19 | O=C1N[C@H]2[C@H](CS[C@H]2CCCCCc2cn(Cc3ccc(I)cc3)nn2)N1 | 6.25 | < 4.80 | >40% | – | – | – | –
20 | Nc1cccc(Cn2cc(CCCCC[C@@H]3SC[C@@H]4NC(=O)N[C@@H]43)nn2)c1 | < 5.00 | < 4.80 | – | – | – | – | –
21 | COc1cccc(Cn2cc(CCCCC[C@@H]3SC[C@@H]4NC(=O)N[C@@H]43)nn2)c1 | 5.96 | < 4.80 | – | – | – | – | –
22 | O=C1N[C@H]2[C@H](CS[C@H]2CCCCCc2cn(Cc3ccc(F)c(F)c3)nn2)N1 | < 5.00 | < 4.80 | – | – | – | – | –
23 | Cc1cccc(Cn2cc(CCCCC[C@@H]3SC[C@@H]4NC(=O)N[C@@H]43)nn2)c1 | 6.15 | < 4.80 | >40% | – | – | – | –
24 | Nc1ccccc1Cn1cc(CCCCC[C@@H]2SC[C@@H]3NC(=O)N[C@@H]32)nn1 | 5.83 | < 4.80 | >40% | – | Active | – | –
25 | O=C1N[C@H]2[C@H](CS[C@H]2CCCCCc2cn(Cc3ccccc3F)nn2)N1 | < 5.00 | < 4.80 | – | – | – | – | –
26 | O=C1N[C@H]2[C@H](CS[C@H]2CCCCCc2cn(Cc3ccc(O)cc3)nn2)N1 | 5.80 | < 4.80 | – | – | – | – | –
